Compound activity from PubChem BioAssay.
Shown is part of a subset that was picked to be rich in hits.
T cruzi intra: inhibitors of intracellular Trypanosoma cruzi, primary screen, cell-based, plate reader, single point, set 2; intracellular Trypanosoma cruzi in host cells; AID 651903, 2012; 22,000 compounds, 4.9% hits; activity score (inhibition), % at 5.01 µM; in the data active means activity score above about 55%; inconclusive means no clear call, values can overlap the other calls;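 further: parasites and compound incubated about four days before reading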
A1 apoptosis 2: A1 inhibitors via caspase activation, primary screen, cell-based, luminescence, HTS, two replicates; MEF A1-2A-BIM cells, caspase-Glo luminescence, 3 h; percent of clofoctol response, DMSO zero; caspase activation, % (concentration not given with the values); 24,000 tested, under 10 active; in the data active means caspase activation above about 5.9%; inconclusive means no clear call, values can overlap the other calls; inactive means below about 2.2%
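Test system – A1-2A-BIM-expressing MEF cells · Input – 2500 cells/well · Medium – RPMI-1640 growth medium with 10% FBS · Compound dosing – 50 nL pinned compound · Timing – 3 h compound exposure at 37 °C · Technique – Caspase-Glo luminescence (DEVD substrate) · Evaluation – Caspase-3/7 activity from luminescence increase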
INS-1E ATP HTS: protection of INS-1E cells from cytokine death, primary screen, ATP luminescence, single point | protection from cytokine-induced ATP loss, % at 10 µM | INS-1E cytokine-induced death, 48 h; normalised: neutral wells 0, positive control 100 | AID 488910, 2010 | 20,000 compounds, 0.1% hits;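 active means mean replicate protection from cytokine-induced ATP loss at least 50% and at least 75% of replicates each reaching 50%; inconclusive means meets only one of the two criteria, mean or replicate share; inactive means fails both the mean and replicate share criteria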
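Test system: INS-1E rat cells | Quantity: 8000 cells per well | Medium: Phenol-red-free RPMI with 5% fetal bovine serum | Reagent: Cytokine cocktail of IFN-γ, TNF-α and IL-1β | Doses: One compound concentration, pin transfer | Timing: 48 h co-treatment, 10 min post-lysis read | Technique: Luminescent ATP assay (CellTiter-Glo)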
Numbers stand for hits; 0 = inactive; ? = inconclusive; - = not tested or not shown.

SMILES	T cruzi intra	A1 apoptosis 2	INS-1E ATP HTS
C[C@H](CO)N1C[C@H](C)[C@@H](CN(C)Cc2ccccc2)Oc2ccc(NS(=O)(=O)c3ccc(Cl)cc3)cc2CC1=O	-	0	-
COc1ccc(NC(=O)Nc2ccc3c(c2)CC(=O)N([C@H](C)CO)C[C@@H](C)[C@@H](CN(C)Cc2ccc(Oc4ccccc4)cc2)O3)cc1	71.7	-	0
Cc1noc(C)c1S(=O)(=O)Nc1ccc2c(c1)C(=O)N([C@H](C)CO)C[C@@H](C)[C@@H](CN(C)Cc1ccc(Oc3ccccc3)cc1)O2	0	-	0
O=C(C1=C[C@H](c2coc3ccccc3c2=O)C[C@H](OCCCCO)O1)N1CCCCCCC1	-	0	-
C[C@H]1CN([C@@H](C)CO)C(=O)c2cc(NS(=O)(=O)c3ccc(F)cc3)ccc2O[C@H]1CN(C)Cc1ccc(C(F)(F)F)cc1	55	-	-
O=C(NO)c1cccc(C(=O)N/N=C/c2nccs2)c1	0	0	0
C[C@H]1CN([C@@H](C)CO)C(=O)c2cccc(NS(=O)(=O)c3ccccc3)c2O[C@H]1CN(C)CC1CC1	0	0	0
Cc1ccc(S(=O)(=O)Nc2ccc3c(c2)C(=O)N([C@H](C)CO)C[C@@H](C)[C@@H](CN(C)Cc2ccc(Cl)c(Cl)c2)O3)cc1	0	-	0
O=C(CCCCCCC(=O)Nc1ccccc1O)NN=C1CCCCCCC1	0	0	0
COCCCNC(=O)[C@@]1(Cc2ccccc2I)c2ccccc2C(=O)N(Cc2ccccc2OC)[C@H]1c1ccc(CO)cc1	-	0	-
Cc1ccc(S(=O)(=O)Nc2ccc3c(c2)CC(=O)N([C@@H](C)CO)C[C@@H](C)[C@@H](CN(C)Cc2ccc(Cl)c(Cl)c2)O3)cc1	59	0	0
Cc1noc(C)c1S(=O)(=O)Nc1ccc2c(c1)C(=O)N([C@@H](C)CO)C[C@H](C)[C@@H](CN(C)Cc1ccc(C(=O)Nc3ccccc3N)cc1)O2	0	0	0
O=C(CCCCC(=O)N/N=C/c1ccc(O)c(O)c1O)NO	?	0	0
C[C@@H]1CN([C@H](C)CO)C(=O)CCCn2nncc2CO[C@@H]1CN(C)Cc1ccc(-c2ccccc2)cc1	60.0	-	-
C[C@@H]1CN([C@H](C)CO)C(=O)c2cccc(NC(=O)c3ccncc3)c2O[C@H]1CN(C)CC1CCCCC1	84	0	0
C[C@H](CO)N1C[C@H](C)[C@H](CN(C)Cc2ccc(Cl)c(Cl)c2)Oc2c(NC(=O)Nc3ccc(C(F)(F)F)cc3)cccc2C1=O	63	0	0
O=C(NO)c1cccc(C(=O)N/N=C/c2ccc(O)cc2Br)c1	0	0	0
C[C@H](CO)N1C[C@H](C)[C@H](CN(C)S(=O)(=O)c2ccc(Cl)cc2)Oc2ccc(NC(=O)Cc3cn(C)c4ccccc34)cc2C1=O	0	0	0
C[C@H](CO)N1C[C@H](C)[C@H](CN(C)Cc2ccccc2)Oc2ccc(NC(=O)Nc3ccc(F)cc3)cc2CC1=O	0	0	0
COc1ccc(S(=O)(=O)N(C)C[C@@H]2Oc3c(NC(=O)Nc4ccc(C(F)(F)F)cc4)cccc3C(=O)N([C@@H](C)CO)C[C@H]2C)cc1	0	0	0
COc1ccc(Br)cc1/C=N/NC(=O)c1ccccc1O	0	0	0
C[C@@H]1CN([C@@H](C)CO)C(=O)Cc2cc(NC(=O)Nc3ccc(F)cc3)ccc2O[C@H]1CN(C)Cc1ccc(C(F)(F)F)cc1	-	0	-
C[C@@H]1CN([C@@H](C)CO)C(=O)Cc2cc(NS(=O)(=O)c3ccc(Cl)cc3)ccc2O[C@H]1CN(C)Cc1ccc(Oc2ccccc2)cc1	-	0	-
Cc1ccc(S(=O)(=O)N(C)C[C@@H]2Oc3ncc(-c4cccc(C(F)(F)F)c4)cc3C(=O)N([C@H](C)CO)C[C@@H]2C)cc1	61	0	-
CC(C)(C)OC(=O)N1CCC[C@H]1/C=N/NC(=O)CCCCCCC(=O)Nc1ccccc1O	0	-	0
SMILES	T cruzi intra	A1 apoptosis 2	INS-1E ATP HTS
C[C@@H]1CCCCO[C@H](CN(C)C(=O)Nc2ccc(C(F)(F)F)cc2)[C@@H](C)CN([C@H](C)CO)C(=O)c2cc(NS(=O)(=O)c3cccs3)ccc2O1	-	-	0
C[C@@H]1CN([C@@H](C)CO)C(=O)c2cccc(NC(=O)c3ccc(-c4nccs4)cc3)c2O[C@@H]1CN(C)Cc1ccc(C(=O)Nc2ccccc2N)cc1	75	0	?
C[C@H]1CN([C@@H](C)CO)C(=O)CCCn2nncc2CO[C@@H]1CN(C)S(=O)(=O)c1ccc(Oc2ccccc2)cc1	73	0	0
C[C@@H]1CN([C@@H](C)CO)C(=O)c2cccc(NC(=O)C3CCCCC3)c2O[C@@H]1CN(C)Cc1ccc(C(=O)Nc2ccccc2N)cc1	60.9	-	0
C[C@@H]1CN([C@@H](C)CO)C(=O)c2cccc(NC(=O)Nc3ccc(F)cc3)c2O[C@@H]1CN(C)Cc1ccc(-c2ccccc2)cc1	68.6	0	0
N#Cc1ccc(/C=N/NC(=O)c2cccc(C(=O)NO)c2)cc1	0	0	0
Cc1noc(C)c1S(=O)(=O)Nc1ccc2c(c1)C(=O)N([C@@H](C)CO)C[C@@H](C)[C@H](CN(C)Cc1ccc(C(F)(F)F)cc1)O2	0	-	0
Cc1ccc(S(=O)(=O)Nc2ccc3c(c2)CC(=O)N([C@H](C)CO)C[C@@H](C)[C@H](CN(C)CC2CCCCC2)O3)cc1	85.3	0	0
C[C@H](CO)N1C[C@H](C)[C@H](CN(C)Cc2ccc(C(=O)Nc3ccccc3N)cc2)Oc2c(NC(=O)NC3CCCCC3)cccc2C1=O	58.4	0	0
C[C@H](CO)N1C[C@H](C)[C@H](CN(C)C(=O)Nc2cccc3ccccc23)Oc2ncc(C#CC(C)(C)O)cc2C1=O	0	-	-
C[C@@H]1CN([C@@H](C)CO)C(=O)c2cc(NS(=O)(=O)c3ccc(Cl)cc3)ccc2O[C@H]1CN(C)Cc1ccc(Cl)c(Cl)c1	58.2	0	0
COC(=O)CCCCCCC(=O)N/N=C/c1ccc(Br)s1	0	0	0
C[C@H](CO)N1C[C@H](C)[C@@H](CN(C)Cc2ccccc2)Oc2ccc(NC(=O)Nc3ccc(C(F)(F)F)cc3)cc2CC1=O	-	0	-
C[C@H]1CCCCO[C@@H](CN(C)C(=O)Nc2ccccc2)[C@@H](C)CN([C@@H](C)CO)C(=O)c2cc(NC(=O)Nc3ccc(C(F)(F)F)cc3)ccc2O1	-	0	-
O=C(O)CCCCCC(=O)N/N=C/c1ccc(CO)o1	0	-	0
Cc1cc(C(=O)Nc2cccc3c2O[C@H](CN(C)CC2CC2)[C@H](C)CN([C@@H](C)CO)C3=O)n(C)n1	61	0	0
C[C@H]1CN([C@@H](C)CO)C(=O)c2cc(NC(=O)Nc3ccc4c(c3)OCO4)ccc2O[C@@H]1CN(C)Cc1ccc2c(c1)OCO2	0	0	0
Cc1ccc(S(=O)(=O)Nc2ccc3c(c2)C(=O)N([C@@H](C)CO)C[C@H](C)[C@@H](CN(C)Cc2ccc(Cl)c(Cl)c2)O3)cc1	0	-	0
C[C@H]1CN([C@@H](C)CO)C(=O)c2cccc(NC(=O)Nc3ccc(F)cc3)c2O[C@H]1CN(C)Cc1ccc(Cl)c(Cl)c1	0	-	0
